Experimental data taken from ChEMBL document CHEMBL1147217, “ent-Kaurane diterpenoids from croton tonkinensis inhibit LPS-induced NF-kappaB activation and NO production” (J Nat Prod, 2003).

What was measured:
RAW264.7 [1] = experiment: Inhibition of LPS-induced NO production in mouse RAW264.7 cells after 24 hrs by Griess method; assay type: functional, cell-based; settings: RAW264.7, 24 h
Summary of the method: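 RAW264.7 cells at 1 × 10^5 cells/well, 3 h incubation, then LPS (1 µg/mL) for 24 h with or without test agent. Supernatant nitrite measured as NO readout by Griess reaction (equal volume of 0.1% N-(1-naphthyl)ethylenediamine/1% sulfanilamide in 5% phosphoric acid); absorbance 570 nm. IC50 values; means ± SD of six independent experiments.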

[2] = (§1) Inhibition of LPS-induced NF-kappaB activation in mouse RAW264.7 cells after 24 hrs by SEAP reporter assay; assay type: cell-based; settings: RAW264.7, 24 h
Summary of the method: (§2)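 RAW264.7 cells carrying a reporter plasmid with eight κB copies driving SEAP; seeded 5 × 10^4 cells/well, 3 h at 37 °C, then test agent at various concentrations plus LPS (1 µg/mL) for 24 h. Supernatant heated 65 °C 5 min, mixed with SEAP buffer (diethanolamine, MgCl2, L-homoarginine) 10 min 37 °C, then p-nitrophenyl phosphate at 37 °C; A405. IC50 values; means ± SD of six independent experiments.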

RAW264.7 [3] = experiment: as §1; assay type: cell-based; summary of the method: as §2
RAW264.7 [4] = experiment: Cytotoxicity against mouse RAW264.7 cells upto 3 uM by MTT assay; assay type: cell-based

| Structure (SMILES) | IC50 (RAW264.7 [1]) [nM] | IC50 [2] [nM] | Activity (RAW264.7 [3]) | Activity (RAW264.7 [4]) |
| --- | --- | --- | --- | --- |
| C=C1C(=O)O[C@@H]2C3O[C@]3(C)CC/C=C(\C)CC[C@@H]12 (some centres undefined) | 2010 | 2340 |  |  |
| C=C1C(=O)[C@@]23[C@H](O)C[C@@H]4C(C)(C)CC[C@@H](OC(C)=O)[C@@]4(C)[C@@H]2CC[C@@H]1[C@H]3O | 470 | 420 | Dose-dependent effect | Non-toxic |
| N=C(N)NN [PIMAGEDINE] | 4060 |  |  |  |

Stronger by IC50 (RAW264.7 [1]), values ahead:

| IC50 (RAW264.7 [1]) [nM] | IC50 [2] [nM] | Structure (SMILES) | Activity (RAW264.7 [3]) | Activity (RAW264.7 [4]) |
| --- | --- | --- | --- | --- |
| 150 | 70 | C=C1C(=O)[C@@]23[C@H](O)C[C@@H]4[C@@](C)(COC(C)=O)CCC[C@@]4(C)[C@@H]2CC[C@@H]1[C@H]3O | Dose-dependent effect | Non-toxic |
| 210 | 100 | C=C1C(=O)[C@]23C[C@H]1CC[C@H]2[C@]1(C)CCC[C@](C)(COC(C)=O)[C@H]1C[C@H]3O | Dose-dependent effect | Non-toxic |
| 260 | 110 | C=C1C(=O)[C@@]23[C@H](O)C[C@@H]4C(C)(C)CCC[C@@]4(C)[C@@H]2CC[C@@H]1[C@H]3O | Dose-dependent effect | Non-toxic |
